From ChEMBL document CHEMBL1123566, “Synthesis and cardiac electrophysiological activity of 2- and 3-[(substituted phenyl)alkyl]quinuclidines. Structure-activity relationships” (1987)
Several values for one entry are separate records, joined by “and”; a condition that tells them apart may be missing. Equal entries are not always repeated.

Legend:
Canis familiaris [1] = organism: Canis familiaris; assay: In vitro electrophysiological evaluation in canine cardiac ventricular muscle reported as maximum % change for functional refractory period (FRP) at 0.1-100 uM concentration range; concentration at which it occurred is 10 uM.; parameters: species or system Canis lupus familiaris, Muscle tissue
How it was run: (§1)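 Canine right ventricle and papillary muscle strips in oxygenated Tyrode's solution, fitted with stimulating and recording electrodes. The extra-stimulus conduction-interval method was adapted for in vitro use. FRP and CT were read from a conduction-interval curve before and after various compound concentrations, and expressed as percent change from control. Compounds were taken from 10 mM deionized-water stock into Tyrode's. Each strip was used once as its own control.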

Canis familiaris [2] = organism: Canis familiaris; assay: In vitro electrophysiological evaluation in canine cardiac ventricular muscle reported as % change for the functional refractory period (FRP) at 10 uM at concentration range of 0.1-100 uM; parameters: species or system Canis lupus familiaris, Muscle tissue; how it was run: as §1
Canis familiaris [3] = organism: Canis familiaris; assay: In vitro electrophysiological evaluation in canine cardiac Purkinje fibres reported as percent change Vmax at 10 uM at concentration range of 0.1-100 uM; Minimal (<10% decrease or increase in V max).; format: functional, organism-based; settings: Canis lupus familiaris, Purkinje fiber
How it was run: (§2)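 Canine cardiac Purkinje fibres, intracellular microelectrode recording, paced at a basic cycle length of 1 s. APD95 and Vmax read simultaneously. Compound: 10 mM stock in deionized water, diluted into Tyrode's solution, tested over the stated concentration range. Each fibre used once as its own control. Result is % change from control, given at 10 µM or as the maximum with its concentration. M = <10% decrease or an increase in Vmax.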

Canis familiaris [4] = organism: Canis familiaris; assay: In vitro electrophysiological evaluation in canine cardiac Purkinje fibres reported as percent change Vmax at 10 uM at concentration range of 1-100 uM; format: functional; settings: Canis lupus familiaris, Purkinje fiber; how it was run: as §2
Canis familiaris [5] = organism: Canis familiaris; assay: In vitro electrophysiological evaluation in canine cardiac occurred is 100 uM; format: functional; settings: Canis lupus familiaris; Heart
Canis familiaris [6] = organism: Canis familiaris; assay: In vitro electrophysiological evaluation in canine cardiac ventricular muscle reported as maximum % change for conduction time(CT) at 0.1-100 uM concentration range; concentration at which it occurred is 100 uM.; format: functional, Canis lupus familiaris, Muscle tissue
Canis familiaris [7] = organism: Canis familiaris; assay: In vitro electrophysiological evaluation in canine cardiac Purkinje fibres reported as maximum percent change Vmax concentration range of 0.1-100 uM; Minimal (<10% decrease or increase in V max).; format: functional; settings: Canis lupus familiaris; Purkinje fiber; how it was run: as §2
Canis familiaris [8] = organism: Canis familiaris; assay: In vitro electrophysiological evaluation in canine cardiac Purkinje fibres reported as % change for action potential duration at 10 uM at 1-100 uM concentration range; format: functional, Canis lupus familiaris, Purkinje fiber; how it was run: as §2
Canis familiaris [9] = organism: Canis familiaris; assay: In vitro electrophysiological evaluation in canine cardiac Purkinje fibres reported as % change for action potential duration at a concentration of 10 uM; format: functional, Canis lupus familiaris, Purkinje fiber; how it was run: as §2
Canis familiaris [10] = organism: Canis familiaris; assay: (§3) In vitro electrophysiological activity in canine cardiac occurred is 100 uM; format: functional, Canis lupus familiaris, Heart
Canis familiaris [11] = organism: Canis familiaris; assay: as §3; format: functional, Canis lupus familiaris, Heart; remark: listed apart in the source
Canis familiaris [12] = organism: Canis familiaris; assay: In vitro electrophysiological evaluation in canine cardiac ventricular muscle reported as maximum % change for conduction time(CT); Minimal (<10% decrease or increase in […]).; format: functional, Canis lupus familiaris, Muscle tissue; how it was run: as §1
Canis familiaris [13] = organism: Canis familiaris; assay: In vitro electrophysiological evaluation in canine cardiac ventricular muscle reported as % change for the functional refractory period (FRP) at 10 uM; parameters: species or system Canis lupus familiaris, Muscle tissue; how it was run: as §1
Canis familiaris [14] = organism: Canis familiaris; assay: In vitro electrophysiological evaluation in canine cardiac ventricular muscle reported as % change for conduction time(CT) at 10 uM; Minimal (<10% decrease or increase in Vmax).; format: functional, Canis lupus familiaris, Muscle tissue; how it was run: as §1
Canis familiaris [15] = organism: Canis familiaris; assay: In vitro electrophysiological evaluation in canine cardiac Purkinje fibres reported as percent change Vmax at 10 uM at concentration range of 0.1-100 uM; Minimal (<10% decrease or increase in Vmax).; format: functional, organism-based; settings: Canis lupus familiaris, Purkinje fiber; how it was run: as §2
Canis familiaris [16] = organism: Canis familiaris; assay: In vitro electrophysiological evaluation in canine cardiac ventricular muscle reported as maximum % change for functional refractory period (FRP); concentration at which it occurred is 10 uM.; parameters: species or system Canis lupus familiaris, Muscle tissue; how it was run: as §1
Canis familiaris [17] = organism: Canis familiaris; assay: In vitro electrophysiological evaluation in canine cardiac Purkinje fibres reported as maximum percent change Vmax concentration range of 0.1-100 uM; Minimal (<10% decrease or increase in Vmax).; format: functional; settings: Canis lupus familiaris; Purkinje fiber; how it was run: as §2
Canis familiaris [18] = organism: Canis familiaris; assay: In vitro electrophysiological evaluation in canine cardiac Purkinje fibres reported as % change for action potential duration at 10 uM at 0.1-100 uM concentration range; format: functional, Canis lupus familiaris, Purkinje fiber; how it was run: as §2
Canis familiaris [19] = organism: Canis familiaris; assay: In vitro electrophysiological activity in canine cardiac occurred is 100 uM.; format: functional, Canis lupus familiaris, Heart

| Structure (SMILES) | FRP (Canis familiaris [1]) [%] | FRP (Canis familiaris [2]) [%] | Vmax (Canis familiaris [3]) [%] | Vmax (Canis familiaris [4]) [%] | Vmax (Canis familiaris [5]) [%] | CT (Canis familiaris [6]) [%] | Vmax (Canis familiaris [7]) [%] | APD95 (Canis familiaris [8]) [%] | APD95 (Canis familiaris [9]) [%] | APD95 (Canis familiaris [10]) [%] | APD95 (Canis familiaris [11]) [%] | CT (Canis familiaris [12]) [%] | FRP (Canis familiaris [13]) [%] | CT (Canis familiaris [14]) [%] | Vmax (Canis familiaris [15]) [%] | FRP (Canis familiaris [16]) [%] | Vmax (Canis familiaris [17]) [%] | APD95 (Canis familiaris [18]) [%] | APD95 (Canis familiaris [19]) |
| --- | --- | --- | --- | --- | --- | --- | --- | --- | --- | --- | --- | --- | --- | --- | --- | --- | --- | --- | --- |
| Cl.O=C(CCC1C(=O)C2CCN1CC2)c1ccccc1 (stereo not given) | 12 | 12 | < 10 | -36 | -52 | 17 | < 10 | -1 | -3 | -16 | -14 | – | – | – | – | – | – | – | – |
| Cl.O=C1C2CCN(CC2)C1CCCc1ccccc1 (stereo not given) | – | – | – | – | – | – | – | – | -6 | – | – | <10 | 5 | <10 | < 10 | 5 | < 10 | 1 | -38% and -35% |
